The values that follow come from ChEMBL document CHEMBL1156688, “Synthesis and biological activities of a series of 4,5-diaryl-3-hydroxy-2(5H)-furanones” (Eur J Med Chem, 2008).

Assay [1] can be described thus: DPPH radical scavenging activity assessed as ratio of drug concentration to DPPH concentration producing 50% decrease in DPPH after 5 mins. The format is functional. The procedure, abridged:
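DPPH decay was followed spectrophotometrically at 515 nm, read every 0.02 min, starting from about […] DPPH. ECR50 is the ratio of antioxidant to DPPH concentration giving a 50% fall in DPPH; the methods state 6 min of reaction. Trolox and ascorbic acid served as references.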

The nature of assay [2]: Antioxidant activity assessed as inhibition of peroxynitrite-induced evans blue bleaching at 50 uM. The format is functional. More on the design: scale not given: the % may be the effect or the level left. The procedure, abridged:
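Room-temperature assay in 50 mM phosphate-buffered saline, pH 7.4, containing 0.1 mM diethylenetriaminepentaacetic acid, 90 mM NaCl and 5 mM KCl. Test compound, Evans Blue ([…] as printed) and peroxynitrite ([…] as printed) were mixed rapidly. Bleaching was read at 608 nm. Blanks held DMF alone or peroxynitrite degraded for 5 min.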

Assay [3] has as its target T1, Polyunsaturated fatty acid 5-lipoxygenase (Homo sapiens) (UniProt P09917).
T1 sequence (whole entry): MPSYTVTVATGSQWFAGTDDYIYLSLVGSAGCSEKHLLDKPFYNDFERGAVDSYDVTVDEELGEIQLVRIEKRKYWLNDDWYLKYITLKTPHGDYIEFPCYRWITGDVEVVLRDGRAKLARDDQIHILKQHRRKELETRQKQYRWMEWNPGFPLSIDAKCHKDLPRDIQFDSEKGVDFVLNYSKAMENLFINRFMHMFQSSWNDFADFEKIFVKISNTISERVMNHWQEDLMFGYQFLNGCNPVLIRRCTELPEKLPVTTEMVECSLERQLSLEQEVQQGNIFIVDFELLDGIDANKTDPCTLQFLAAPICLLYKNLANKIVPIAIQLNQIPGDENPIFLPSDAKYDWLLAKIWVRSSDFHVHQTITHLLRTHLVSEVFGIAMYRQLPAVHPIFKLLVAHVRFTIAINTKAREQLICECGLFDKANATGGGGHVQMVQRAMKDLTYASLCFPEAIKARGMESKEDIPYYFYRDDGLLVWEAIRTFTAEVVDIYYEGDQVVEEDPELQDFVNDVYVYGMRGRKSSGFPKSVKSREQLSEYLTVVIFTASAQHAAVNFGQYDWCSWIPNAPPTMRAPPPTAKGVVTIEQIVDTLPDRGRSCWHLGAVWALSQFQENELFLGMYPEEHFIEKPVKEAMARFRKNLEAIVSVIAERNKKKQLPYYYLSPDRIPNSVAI
In words: Inhibition of 5LOX in human whole blood assessed as inhibition of calcium ionophore A-stimulated 5-HETE production at 10 uM. More on the design: scale not given: the % may be the effect or the level left. Format: tissue-based. The method, boiled down: (§1)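 Fresh heparinized blood from normal volunteers, in 1 mL aliquots, was preincubated 15 min at 37 °C with compound or DMSO vehicle. It was then stimulated with calcium ionophore A23187 for 30 min at 37 °C. Eicosanoids were extracted into ethyl acetate, dried under nitrogen and redissolved in mobile phase. 5-HETE was quantified by reversed-phase HPLC with UV detection.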

Assay [4] has as its target Human immunodeficiency virus type 1 integrase (Human immunodeficiency virus 1, UniProt Q7ZJM1). Description: Inhibition of HIV1 integrase. The procedure, abridged:
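Wild-type HIV-1 integrase (1 pmol) was tested in a 3′-processing reaction with 0.025 pmol labelled U5A/U5B double-stranded DNA substrate. Buffer was 20 mM Hepes pH 7.2, 10 mM MgCl2, 25 mM NaCl and 1 mM DTT. Oligonucleotides were gel-purified on 18% denaturing acrylamide/urea.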

Assay [5] addresses T1, Polyunsaturated fatty acid 5-lipoxygenase (Homo sapiens). Description: Inhibition of 5LOX in human whole blood assessed as inhibition of calcium ionophore A-stimulated 5-HETE production at 100 uM. The format is tissue-based. More on the design: scale not given: the % may be the effect or the level left. The method, boiled down:
as §1

The test system of assay [6] is PC-3. Description: Antiproliferative activity against human PC3 cells at 10 uM after 72 hrs by MTT assay. Format: functional. The note with it: PC-3, 72 h. The method, boiled down:
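PC3 cells were grown in RPMI 1640 with 10% fetal calf serum at 37 °C under 5% CO2. They were plated at 1.8 × 10^4 cells/well and grown 3 days, then serum-starved 24 h to synchronize. Compounds were added in medium with less than 0.1% DMSO. Growth was estimated by colorimetric MTT after 72 h.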

The target in assay [7] is Prostaglandin G/H synthase 1 (Homo sapiens) (UniProt P23219). Description: Inhibition of COX1 at 100 uM.
Assay [8] has as its system PC-3. Description: Antiproliferative activity against human PC3 cells after 72 hrs by MTT assay. The note with it: PC-3, 72 h.

Human immunodeficiency virus type 1 integrase, sequence (Q7ZJM1 whole entry): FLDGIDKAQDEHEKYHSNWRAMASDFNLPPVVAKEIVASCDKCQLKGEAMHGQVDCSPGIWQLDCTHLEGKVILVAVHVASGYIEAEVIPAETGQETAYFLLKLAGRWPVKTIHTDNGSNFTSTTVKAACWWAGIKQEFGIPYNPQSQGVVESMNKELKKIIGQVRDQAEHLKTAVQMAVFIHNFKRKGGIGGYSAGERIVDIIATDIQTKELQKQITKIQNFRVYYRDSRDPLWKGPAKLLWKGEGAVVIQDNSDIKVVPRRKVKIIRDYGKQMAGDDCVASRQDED

As to `O=C1OC(c2cc(OCc3ccccc3)cc(OCc3ccccc3)c2)C(c2ccc(O)cc2)=C1O` (configuration not stated), the Ratio in assay [1] was determined as 0.65. Also, the Activity in assay [2] stood at 10.4%; in assay [3] it was 32%. This compound gave an IC50 in assay [4] of more than 300 µM.

Turning to `O=C1OC(c2ccc(OCc3ccccc3)c(OCc3ccccc3)c2)C(c2ccc(F)cc2)=C1O` (configuration not stated), the Activity in assay [2] and in assay [3] was 0% throughout. 10 µM corresponded to half-maximal inhibition in assay [4] (IC50).

On to `O=C1O[C@H]([C@@H](O)CO)C(O)=C1O`, for which the Ratio in assay [1] is 0.26. Also, the Activity in assay [2] is 83.6%.

Regarding `O=C1OC(c2cc(O)cc(O)c2)C(c2ccc(F)cc2)=C1O` (configuration not stated), the Activity in assay [2] stood at 40.9%; in assay [3], 0%; in assay [5], 10.7%. This compound also came in with an IC50 in assay [4] of 92 µM. The same compound showed an inhibition at 10 µM in the assay on PC-3 [6] of 0%.

`O=C1OCC(c2ccc(O)cc2)=C1O` registered an IC50 in assay [4] of 3.6 µM.

`O=C1OC(c2ccc(F)cc2)C(c2ccc(O)cc2)=C1O` (configuration not stated): the Ratio in assay [1] was found to be 0.27. The results for the Activity in assay [2], in assay [3] and in assay [5] were 46.5%, 0% and 16.4%, respectively. Also, in assay [4], the IC50 was more than 300 µM. In assay [7], this compound came in with an inhibition of 16.4%.

Consider `O=C1OC(c2cc(OCc3ccccc3)cc(OCc3ccccc3)c2)C(c2ccc(F)cc2)=C1O` (configuration not stated), for which the Activity in assay [2] and in assay [3] was 0% throughout. In addition, in assay [4], the IC50 came to 30 µM.

Turning to `O=C1OC(c2ccc(OCc3ccccc3)cc2)C(c2ccc(O)cc2)=C1O` (configuration not stated), the Ratio in assay [1] is 0.3. Also, the Activity in assay [2] and in assay [3] was 0% throughout. This compound showed an IC50 in assay [4] of more than 300 µM.

The compound `Cc1ccc(-c2cc(C(F)(F)F)nn2-c2ccc(S(N)(=O)=O)cc2)cc1` [CELECOXIB] registered an IC50 with PC-3 [8] of 48 µM.

For `O=C1OC(c2ccc(O)cc2)C(c2ccc(F)cc2)=C1O` (configuration not stated), the Activity in assay [2], in assay [3] and in assay [5] was 0% throughout. Further, the midpoint of inhibition in assay [4], the IC50, lay at 300 µM. In the assay on PC-3 [6], this compound came in with an inhibition at 10 µM of 31%.

In the case of `O=C1OC(c2ccc(O)cc2)C(c2ccc(O)cc2)=C1O` (configuration not stated), the Ratio in assay [1] worked out at 0.32. Moreover, the Activity in assay [2] worked out at 44.9%; in assay [3], 0%; in assay [5], 27.8%. For the same compound, the IC50 in assay [4] is 220 µM. The compound also yielded an inhibition at 10 µM in the assay with PC-3 [6] of 0%.

For the compound `Cc1c(C)c2c(c(C)c1O)CCC(C)(C(=O)O)O2` (configuration not stated), in assay [1], the Ratio came out at 0.26. In assay [2], the Activity is 90%.

Turning to `O=C1OC(c2ccc(OCc3ccccc3)cc2)C(c2ccc(F)cc2)=C1O` (configuration not stated), the Activity in assay [2] and in assay [3] was 0% in each case. Besides, in assay [4], the IC50 is more than 300 µM.

Consider `O=C1OC(c2cc(O)cc(O)c2)C(c2ccc(O)cc2)=C1O` (configuration not stated), for which the Ratio in assay [1] is 0.47. Further, the Activity in assay [2] stood at 33.1%; in assay [3] it was 0%; in assay [5], 11.6%. Moreover, the IC50 in assay [4] was 22 µM. The compound further registered an inhibition at 10 µM in the assay on PC-3 [6] of 39%.

In the case of `O=C1OC(c2ccc(OCc3ccccc3)c(OCc3ccccc3)c2)C(c2ccc(O)cc2)=C1O` (configuration not stated), the Ratio in assay [1] worked out at 0.71. In addition, the Activity in assay [2] amounted to 4.9%; in assay [3] it was 12.7%. The compound further came in with an IC50 in assay [4] of 1 µM.

As for `O=C1OC(c2ccccc2)C(c2ccc(O)cc2)=C1O` (configuration not stated), in assay [1], the Ratio stood at 0.49. Further, the Activity in assay [2] was found to be 29.4%; in assay [3] it was 0%; in assay [5] it was 18.6%. In addition, in assay [4], the IC50 was more than 300 µM. For the same compound, the inhibition in assay [7] was 32.9%.

Turning to `O=C1OC(c2ccc(O)c(O)c2)C(c2ccc(O)cc2)=C1O` (configuration not stated), the Ratio in assay [1] came to 0.25. Further, the Activity in assay [2] came to 92%; in assay [3] it was 35.4%; in assay [5], 79.5%. Besides, the IC50 in assay [4] is 9.2 µM. Further, 10 µM produced 20% inhibition with PC-3 [6].
